Results: ChEMBL document CHEMBL1140336, “Synthesis, structure-activity relationships, and biological evaluation of fatty alcohol phosphates as lysophosphatidic acid receptor ligands, activators of PPARgamma, and inhibitors of autotaxin” (J Med Chem, 2005)

Key:
[1] = Percent maximal efficacy in PC-3 cells; assay type: functional, Homo sapiens
How it was run: (§1)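 PC-3 human prostate cancer cells, which express LPA1-3 endogenously, 50000 cells/well. Serum-starved 12 h in modified Krebs, loaded with Fura-2 AM, read in a FlexStation. Ca2+ transient = 340/380 ratio peak minus baseline. Agonism (Emax as % of maximal LPA 18:1 response) and inhibition of LPA-induced transients were measured.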

[2] = biological target: T1, Lysophosphatidic acid receptor 1 (Homo sapiens, UniProt Q92633); test: (§2) Inhibition of LPA-induced calcium transients in RH7777 rat hepatoma cells expressing LPA1 receptor; No effect; assay type: functional, cell-based
How it was run: (§3)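 Fura-2 Ca2+ assay. RH7777 cells stably expressing LPA1, LPA2 or LPA3, or PC-3 cells (endogenous LPA1-3), seeded at 50000 cells/well on poly-D-lysine and grown overnight. Serum-starved in modified Krebs, pH 7.4, for 6-8 h (PC-3: 12 h), then Fura-2 AM loaded for 35 min. Compound added at 15 s; wells read 80-120 s. Transient taken as peak minus baseline 340/380 ratio. Antagonism: LPA 18:1 coapplied; highest concentration 30 μM.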

[3] = biological target: T1, Lysophosphatidic acid receptor 1; test: as §2; assay type: functional, cell-based; remark: listed apart in the source
[4] = biological target: T2, Lysophosphatidic acid receptor 3 (Homo sapiens, UniProt Q9UBY5); test: Inhibition of LPA-induced calcium transients in RH7777 rat hepatoma cells expressing LPA3 receptor; No effect; assay type: functional, cell-based; how it was run: as §3
T2 sequence (Q9UBY5 whole entry): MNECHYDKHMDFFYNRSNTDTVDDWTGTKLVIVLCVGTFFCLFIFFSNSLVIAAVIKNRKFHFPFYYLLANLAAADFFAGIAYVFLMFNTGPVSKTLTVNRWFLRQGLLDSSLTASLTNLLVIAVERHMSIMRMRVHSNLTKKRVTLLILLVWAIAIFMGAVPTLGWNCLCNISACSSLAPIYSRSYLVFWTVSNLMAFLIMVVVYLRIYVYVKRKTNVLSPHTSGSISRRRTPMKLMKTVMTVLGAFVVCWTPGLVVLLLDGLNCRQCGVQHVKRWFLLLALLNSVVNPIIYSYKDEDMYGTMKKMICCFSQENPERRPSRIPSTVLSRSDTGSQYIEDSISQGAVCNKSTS

[5] = biological target: T2, Lysophosphatidic acid receptor 3; test: Binding affinity for Lysophosphatidic acid receptor 3 expressed in RH7777 rat hepatoma cells; assay type: cell-based; how it was run: as §3
[6] = biological target: T2, Lysophosphatidic acid receptor 3; test: Inhibition of LPA-induced calcium transients in RH7777 rat hepatoma cells expressing LPA3 receptor; assay type: functional, cell-based; how it was run: as §3
[7] = Inhibition of LPA-induced calcium transients in PC-3 cells; assay type: functional, cell-based, Homo sapiens; how it was run: as §1
[8] = biological target: T3, Lysophosphatidic acid receptor 2 (Homo sapiens, UniProt Q9HBW0); test: Inhibition of LPA-induced calcium transients in RH7777 rat hepatoma cells expressing LPA2 receptor; No effect; assay type: functional, cell-based; how it was run: as §3
[9] = biological target: T3, Lysophosphatidic acid receptor 2; test: (§4) Inhibition of LPA-induced calcium transients in RH7777 rat hepatoma cells expressing LPA2 receptor; assay type: functional, cell-based
[10] = Binding affinity for Lysophosphatidic acid receptor in PC-3 cells; assay type: cell-based, Homo sapiens; how it was run: as §3
[11] = biological target: T3, Lysophosphatidic acid receptor 2; test: as §4; assay type: functional, cell-based; how it was run: as §3; remark: listed apart in the source
[12] = biological target: T1, Lysophosphatidic acid receptor 1; test: Inhibition of LPA-induced calcium transients in RH7777 rat hepatoma cells expressing LPA1 receptor; assay type: functional, cell-based; how it was run: as §3
[13] = biological target: T3, Lysophosphatidic acid receptor 2; test: Binding affinity for Lysophosphatidic acid receptor 2 expressed in RH7777 rat hepatoma cells; assay type: cell-based; details: rh7777
[14] = biological target: T1, Lysophosphatidic acid receptor 1; test: Binding affinity for Lysophosphatidic acid receptor 1 expressed in RH7777 rat hepatoma cells; assay type: cell-based; how it was run: as §3
Homo sapiens [15] = organism: Homo sapiens; test: Maximal shape change of human platelets induced by the compound; assay type: functional
How it was run: (§5)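 Washed human platelets, aspirin-treated and isolated with apyrase, at 4 × 10^5/μL in HEPES buffer pH 7.4, stirred at 37 °C. Lipids given as BSA complexes (4:1). Shape change read as the fall in light transmission in an aggregometer. […] Mean ± SD across different donors.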

Homo sapiens [16] = organism: Homo sapiens; test: Inhibitory concentration of compound (after 5 min of incubation) against LPA human platelets
Homo sapiens [17] = organism: Homo sapiens; test: Concentration of compound (after 5 min of addition) that induce LPA expressed in human platelets; assay type: functional; how it was run: as §5
[18] = Homo sapiens, PC-3, read-out: IC50

T1 sequence (Q92633 whole entry): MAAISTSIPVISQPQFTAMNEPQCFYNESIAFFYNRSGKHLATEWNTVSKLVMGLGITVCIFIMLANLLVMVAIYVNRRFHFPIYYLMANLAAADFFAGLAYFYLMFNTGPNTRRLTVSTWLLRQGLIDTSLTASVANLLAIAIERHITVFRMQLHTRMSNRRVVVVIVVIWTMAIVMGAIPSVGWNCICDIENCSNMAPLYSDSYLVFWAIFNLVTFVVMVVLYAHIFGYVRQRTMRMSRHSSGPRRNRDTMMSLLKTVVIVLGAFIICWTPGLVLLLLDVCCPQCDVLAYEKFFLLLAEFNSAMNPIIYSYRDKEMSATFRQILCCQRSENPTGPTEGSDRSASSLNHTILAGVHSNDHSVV
T3 sequence (Q9HBW0 whole entry): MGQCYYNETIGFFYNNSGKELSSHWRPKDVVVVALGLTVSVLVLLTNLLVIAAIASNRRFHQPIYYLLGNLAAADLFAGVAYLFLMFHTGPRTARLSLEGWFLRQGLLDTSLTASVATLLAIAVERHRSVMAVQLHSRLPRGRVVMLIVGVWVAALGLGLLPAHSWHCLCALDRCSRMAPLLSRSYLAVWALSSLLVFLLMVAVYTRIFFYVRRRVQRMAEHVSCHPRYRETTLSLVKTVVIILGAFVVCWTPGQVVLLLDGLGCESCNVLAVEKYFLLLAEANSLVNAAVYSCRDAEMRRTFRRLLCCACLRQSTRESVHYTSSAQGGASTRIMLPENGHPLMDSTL

With `CCCC/C=C/CCCCCCCCOP(O)(O)=S` the Emax [1] was 40%, the EC50 [2] was “Not Active” and the IC50 [3] was “Not Active”. The EC50 [4] was “Not Active”, the Ki [5] was 14 nM and the IC50 [6] was 28 nM. For the same molecule, the IC50 [7, 18] was 938 nM, the IC50 [8] was “Not Active” and the EC50 [9] was 480 nM. For the same molecule, the Ki [10] was 397 nM.

For `CCCCC/C=C/CCCOP(=O)(O)O`, the EC50 [2] was “Not Active”, the EC50 [4] was “Not Active” and the Ki [5] was 370 nM. It also gave an IC50 [6] of 830 nM, an IC50 [7, 18] of 1300 nM and an EC50 [11] of over 10000 nM. For the same molecule, the IC50 [8] was “Not Active”, the IC50 [12] was over 10000 nM and the Ki [10] was 735 nM.

In the case of `Cc1noc(-c2ccc(CSCCC(=O)O)cc2)c1NC(=O)OC(C)c1ccccc1Cl` (stereo not given), the EC50 [2] is reported as “Not Active”, the EC50 [4] is reported as “Not Active” and the Ki [5] is reported as 148 nM. The IC50 [6] was 301 nM, the IC50 [7, 18] was 3380 nM and the Ki [13] was “Not Active”. For the same molecule, the EC50 [8] was “Not Active”, the IC50 [8] was “Not Active” and the IC50 [12] was 762 nM. The Ki [10] was 1740 nM and the Ki [14] was 425 nM.

With `CCCCCCCC/C=C/CCCCCCCCOP(=O)(O)O` the Emax [1] was 11%, the EC50 [2] was “Not Active” and the IC50 [3] was “Not Active”. For the same molecule, the EC50 [4] was “Not Active”, the IC50 [4] was “Not Active” and the EC50 [8] was “Not Active”. For the same molecule, the IC50 [8] was “Not Active”.

In the case of `CC/C=C/CCCCCCCCCCOP(=O)(O)O`, the EC50 [2] is reported as “Not Active”, the EC50 [4] is reported as “Not Active” and the Ki [5] is reported as 40 nM. For the same molecule, the IC50 [6] was 103 nM, the IC50 [8] was “Not Active” and the EC50 [9] was 4100 nM.

For `C=CCCCCCCCCOP(O)(O)=S`, the EC50 [2] was “Not Active”, the IC50 [3] was “Not Active” and the EC50 [4] was “Not Active”. The IC50 [7, 18] was 1000 nM, the IC50 [8] was “Not Active” and the EC50 [9] was over 10000 nM. The Ki [10] was 533 nM.

For `CCCCCCCCCCP(=O)(O)O`, the EC50 [2] was “Not Active”, the IC50 [3] was “Not Active” and the EC50 [4] was “Not Active”. For the same molecule, the Ki [5] was 680 nM, the IC50 [6] was 1200 nM and the IC50 [7, 18] was 3120 nM. For the same molecule, the EC50 [8] was “Not Active”, the IC50 [8] was “Not Active” and the Ki [10] was 1500 nM.

With `CCCCCCCCCCCCCCOP(O)(O)=S` [THIOPHOSPHORIC ACID TETRADECYL ESTER] the EC50 [2] was “Not Active”, the IC50 [3] was “Not Active” and the EC50 [4] was “Not Active”. The EC50 [7] was “Not Active”, the IC50 ([7]; pc-3) was “Not Active” and the IC50 [8] was “Not Active”.

With `CCCCCCCCCCOP(=O)(O)O` [PHOSPHORIC ACID MONODECYL ESTER] the EC50 [2] was “Not Active”, the IC50 [3] was “Not Active” and the EC50 [4] was “Not Active”. For the same molecule, the Ki [5] was 121 nM, the IC50 [6] was 384 nM and the IC50 [8] was “Not Active”.

With `CCCCCCCCCCCCP(=O)(O)O` the EC50 [2] was “Not Active”, the IC50 [3] was “Not Active” and the EC50 [4] was “Not Active”. It also gave a Ki [5] of 303 nM, an IC50 [6] of 654 nM and an IC50 [7, 18] of 2640 nM. For the same molecule, the EC50 [8] was “Not Active”, the IC50 [8] was “Not Active” and the Ki [10] was 1270 nM.

In the case of `CC/C=C/CCCCCCCCOP(=O)(O)O`, the Emax (Homo sapiens [15]) is reported as 89%, the EC50 [2] is reported as “Not Active” and the EC50 [4] is reported as “Not Active”. For the same molecule, the IC50 (Homo sapiens [16]) was 700 nM, the Ki [5] was 27 nM and the IC50 [6] was 32 nM. For the same molecule, the IC50 [7, 18] was 916 nM, the EC50 [11] was 717 nM and the IC50 [8] was “Not Active”. It also gave an IC50 [12] of over 10000 nM, a Ki [10] of 390 nM and an EC50 (Homo sapiens [17]) of 1500 nM.

With `CCCCCCCC/C=C/CCCCCCCC(=O)OCC(O)COP(=O)(O)O` (stereo not given) [OLEOYL] the Emax (Homo sapiens [15]) was 120% and the EC50 (Homo sapiens [17]) was 9 nM.

For `C=CCCCCCCCCOP(=O)(O)O`, the EC50 [2] was “Not Active”, the EC50 [4] was “Not Active” and the IC50 [7, 18] was 1510 nM. For the same molecule, the IC50 [8] was “Not Active”, the IC50 [12] was over 10000 nM and the Ki [10] was 574 nM.
